RanGTP-Imp inh = disruptors of Ran-importin-beta complex formation – biochemical, FRET, CFP-Ran, YFP-importin-beta, homogeneous, primary screen; 300,000 compounds, 1.1% hits; cell-free CFP-Ran/YFP-importin-beta FRET ratio; inhibition, % (concentration not given with the values);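 active = more than half of the replicate wells show a fall in the fluorescence ratio signal beyond about 16%, limit read from the data, passing the limit was not always enough; inconclusive = exactly half of the replicate wells pass the set limit; inactive = fewer than half of replicates pass the limit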;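 also: 0% = DMSO wells and 100% = Ran loaded with GDP instead of GTP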
VIM-2 inh = blocks Pseudomonas aeruginosa VIM-2 metallo-beta-lactamase | purified VIM-2, nitrocefin hydrolysis, epi-absorbance fluorescence | 290,000 compounds, 0.89% hits | AID 1527 | inhibition, % at 5.6 µM;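 active = inhibition above the mean of all tested compounds plus 3 SD, cutoff set per screening run, cut at about 7.5% in these data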;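 also: red hydrolysis product quenches plate fluorescence so inhibitors raise well fluorescence; 0% = enzyme with DMSO and 100% = DMSO without enzyme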
Runt-SMMHC FRET = inhibitors of human RUNX1 Runt domain binding to CBFb-SMMHC; 220,000 compounds, 0.74% hits; AID 1434; Cerulean-Runt/Venus-CBFb-SMMHC FRET ratio 530/480, 1 h; inhibition, % at 20 µM; Q01196+Q13951;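 active = mean inhibition across duplicate retests at 20 µM reaching about 50%, limit read from the data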;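 also: 0% = DMSO wells and 100% = wells with excess untagged CBFb-SMMHC; inhibitors lower the FRET ratio by blocking Runt binding to CBFb-SMMHC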
Target sequence (Q01196 whole entry, looked up, the tested form may be a part): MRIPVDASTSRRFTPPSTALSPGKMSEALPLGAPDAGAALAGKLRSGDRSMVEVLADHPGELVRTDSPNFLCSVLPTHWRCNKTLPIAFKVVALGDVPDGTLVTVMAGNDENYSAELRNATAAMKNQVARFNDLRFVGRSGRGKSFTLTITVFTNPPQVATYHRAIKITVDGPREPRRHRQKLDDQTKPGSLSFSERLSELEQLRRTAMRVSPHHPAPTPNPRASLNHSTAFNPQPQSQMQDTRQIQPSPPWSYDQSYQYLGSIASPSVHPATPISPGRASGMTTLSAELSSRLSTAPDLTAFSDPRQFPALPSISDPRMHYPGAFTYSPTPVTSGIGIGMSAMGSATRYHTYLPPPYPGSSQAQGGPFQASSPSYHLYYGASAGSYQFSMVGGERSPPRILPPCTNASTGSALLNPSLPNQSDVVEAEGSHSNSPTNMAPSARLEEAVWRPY
Target sequence (Q13951 whole entry, looked up, the tested form may be a part): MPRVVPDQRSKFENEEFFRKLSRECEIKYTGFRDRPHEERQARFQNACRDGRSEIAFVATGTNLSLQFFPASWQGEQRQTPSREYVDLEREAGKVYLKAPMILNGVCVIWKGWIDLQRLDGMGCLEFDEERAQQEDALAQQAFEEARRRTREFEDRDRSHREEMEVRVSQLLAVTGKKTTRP
Runt-CBFb FRET = blocks binding of human RUNX1 Runt domain to CBFb | Q01196+Q13951 | Cerulean-Runt/Venus-CBFb FRET ratio 530/480, 1 h | inhibition, % at 20 µM | 220,000 compounds, 0.46% hits;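 active = inhibition over about 50% at 20 µM in the single-dose screen, limit read from the data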;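 also: 0% = DMSO wells and 100% = excess unlabeled CBFb competitor control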
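test system = Cerulean-Runt domain fusion protein, energy donor | probe or stimulus = Venus-CBFb binding partner, 100 nM | incubation = two 1 h room-temperature incubations shielded from light | detection = fluorescence energy transfer, 422 nm excitation, 530/480 nm emission | measure = loss of energy transfer signal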
IMP-1 inh = blocks Pseudomonas aeruginosa IMP-1 metallo-beta-lactamase. purified IMP-1, nitrocefin hydrolysis, epi-absorbance fluorescence. AID 1556. inhibition, % at 5.6 µM. 290,000 compounds, 0.45% hits;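 active = inhibition above the mean plus 3 SD of all compounds in the same screening run, cut at about 4.5% in these data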;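 also: 0% = IMP-1 with DMSO and 100% = DMSO wells lacking enzyme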
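System: Purified IMP-1 | Read-out basis: Percent enzyme inhibition | Controls: IMP-1 with DMSO as 0%, enzyme-free DMSO as 100% | Replicates: One well per compound | Doses: 5.6 µM nominal single concentration | Detection: Epi-absorbance fluorescence, 480 nm excitation, 530 nm emission | Incubation: 25 °C, 15 min preincubation, 25 min reaction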
Runt-CBFb TRFRET = Runt-CBFb binding inhibition | TR-FRET RUNX1 Runt domain-CBFb binding | AID 1502 | inhibition, % at 20 µM | 480 compounds, 20% hits | shares compounds with Runt-CBFb FRET; in the data active = inhibition above about 40%
Numbers without * were called inactive; i = inactive; ? = inconclusive; . = no result given. Only some compounds are listed: those with a hit (about 2.6% of all), similar ones and a draw of the others.

SMILES	RanGTP-Imp inh	VIM-2 inh	Runt-SMMHC FRET	Runt-CBFb FRET	IMP-1 inh	Runt-CBFb TRFRET
COCc1ccc(CN2CCCC(CO)(Cc3cccc(OC)c3)C2)o1 (stereo not given)	-2.6	-4.5	3.1	-0.2	-3.4	.
C[C@H](NC(=O)[C@@H]1CSC2c3ccccc3C(=O)N21)C(=O)NC1CCCCC1 (stereo not given in full)	0.9	0.9	.	.	2.5	.
COc1ccc(-c2nc(=S)[nH][nH]2)cc1OC	1.0	-3.1	31.0	51.4*	-4.0	-39.0
Cc1cccc(N2CSC3=C(C#N)C(c4ccc(C)o4)CC(=O)N3C2)c1 (stereo not given)	-5.5	-1.0	19.4	23.4	-1.9	.
CN1CCN(C(=S)C(=O)Nc2ccc(Br)cc2)CC1	-5.1	-1.9	28.4	54.9*	0.6	14.2
CCNc1ccc2c(Cl)cc(=O)oc2c1	36.4*	-0.8	95.3*	54.6*	-5.0	6.6
CCOc1ccc(C2C3=C(CCCC3=O)Nc3ccc4ncccc4c32)cc1 (stereo not given)	4.0	0.1	0.1	27.3	-1.3	.
c1coc(-c2nc(-c3ccco3)c(-c3ccco3)nc2-c2ccco2)c1	59.6*	7.1	46.3	51.1*	-1.5	-37.6
Cc1cc(C(=O)Nc2sc3c(c2C#N)CCC(C(C)(C)C)C3)no1 (stereo not given)	2.4	-2.5	0.8	-17.5	-2.8	.
CCc1ccc2[nH]c3nc(C)cc(C)c3c(=O)c2c1	12.6	2.7	82.6*	57.5*	-0.9	-140.7
CCc1ccccc1N1CSC2=C(C#N)C(c3ccccc3F)CC(=O)N2C1 (stereo not given)	?	-0.1	91.9*	59.8*	-2.8	-0.5
O=S(=O)(Nc1nc2ccccc2nc1NCc1ccco1)c1ccc(Cl)cc1	-2.5	-1.1	-3.2	1.3	-2.4	.
Cc1nc2c(C)cccn2c(=O)c1NC(=O)c1ccc2c(c1)OCO2	-2.0	.	.	.	.	.
Cc1cccc(C(=O)Nc2sc3c(c2C(=O)O)CCC3)c1	0.6	0.2	-2.1	3.5	0.1	.
Nc1ccc(O)c2c1C(=O)c1ccccc1C2=O	6.1	4.2	-5.4	-3.3	-1.1	.
CSc1ccccc1NC(=O)c1cccc(S(=O)(=O)N2CCN(C)CC2)c1	0.3	-1.8	.	.	-1.1	.
Cc1ccc(S(=O)(=O)N2CCCOC2CNC(=O)C(=O)NCCCn2ccnc2)cc1 (stereo not given)	0.1	-2.3	0.3	-2.3	-1.2	.
Cc1ccc(C2C(C#N)=C(N)Oc3cc4c(cc32)OCO4)cc1 (stereo not given)	11.9	-4.6	33.2	23.9	-4.4	.
Cc1cc(N2CCOCC2)c2c(N)c(C)cc(C)c2n1	.	-3.2	41.2	62.4*	-4.1	-3.2
O=C(NNc1cc(Br)c(O)c(Br)c1)c1ccccc1	-3.8	-0.9	36.5	77.7*	-4.2	44.8*
COc1cccc(NC(=O)CN2C(=O)CSc3nc(C)cc(C)c32)c1	-1.4	-1.0	.	.	-3.5	.
CCOC(=O)c1c(NC(=O)c2ccccc2)sc2c1CCc1ccccc1-2	0.8	-4.5	26.8	54.8*	-3.7	6.2
CN1CCc2c(sc3ncn4nc(-c5ccccc5O)nc4c23)C1	.	1.0	125.1*	56.9*	-1.1	-2.2
CCN(CC)CC(=O)Nc1cccc2c1C(=O)c1ccccc1C2=O	-8.0	4.3	-11.9	-7.2	-2.3	.
Cc1ccc2c(c1)c1c3n2CCN(C(=O)CCl)C3CCC1 (stereo not given)	-7.3	-1.9	.	.	-3.9	.
SMILES	RanGTP-Imp inh	VIM-2 inh	Runt-SMMHC FRET	Runt-CBFb FRET	IMP-1 inh	Runt-CBFb TRFRET
CCc1nnc(NC(=O)CSc2nnc(-c3cccnc3)n2CC)s1	?	-0.5	-8.7	77.1*	-2.3	-10.1
COc1ccc(C2CC(=O)N3CN(c4ccc(C)c(Cl)c4)CSC3=C2C#N)cc1 (stereo not given)	?	0.4	37.7	88.3*	-4.1	7.9
CCCC(C)c1nnc(NC(=O)c2cc(C(=O)OC)cc([N+](=O)[O-])c2)s1 (stereo not given)	1.2	-1.7	44.9	53.3*	-2.3	9.2
Cc1cccc(OC(C)C(=O)NC2CCS(=O)(=O)C2)c1C (stereo not given)	3.2	1.4	.	.	-0.2	.
Cc1c(C)c2ccc(OCC(=O)N3CCN(c4ccc(F)cc4)CC3)c(C)c2oc1=O	-0.9	3.2	.	.	-1.2	.
Cc1cccc(N2C(=O)C(Cl)=C(N3CCOCC3)C2=O)c1	2.8	-3.0	42.5	51.4*	-3.1	17.7
CN(C)S(=O)(=O)c1ccc(=S)[nH]c1	0.5	-2.1	42.9	50.3*	-2.2	-60.8
CCCn1c(SCC(=O)NC2CCCCC2)nnc1C1CC1	7.3	3.6	.	.	-0.4	.
O=C(O[C@@H]1OC2COC(=O)c3cc(O)c(O)c(O)c3-c3c(cc(O)c(O)c3O)C(=O)O[C@@H]([C@H]1O)[C@@H]2O)c1cc(O)c(O)c(O)c1	5.5	-0.9	41.7	56.6*	8.8*	66.7*
NC(=O)CC1C(=O)N(c2ccccc2)C(=S)N1NC(=O)c1ccccc1 (stereo not given)	-4.7	-3.3	.	.	-3.2	.
S=C1Cc2ccccc2N1	-0.1	-0.8	9.7	50.6*	-3.9	3.7
Cc1c(NC(=O)Nc2ccc(C#N)cc2)c(=O)n(-c2ccccc2)n1C	-2.0	-3.2	.	.	-5.8	.
O=C(Nc1ccc(-c2nc3ccccc3s2)c(O)c1)C1=COCCO1	-31.0	-2.6	128.4*	59.3*	-2.0	2.0
CCC(C)[C@H](N)C(=O)NC[C@H]1CC[C@H](C(=O)N[C@@H](Cc2ccccc2)C(=O)O)CC1 (stereo not given in full)	-4.2	-1.7	.	.	-1.2	.
COc1ccccc1C1C(C#N)=C(N)Oc2cc(C)n(Cc3ccccn3)c(=O)c21 (stereo not given)	2.2	-2.1	0.6	2.5	0.7	.
CCn1c(O)c(/C=N/NC(=O)c2ccncc2)c(=O)n(CC)c1=S	2.3	-6.5	63.2*	58.8*	-3.3	-26.4
FC(F)Oc1ccc(-c2csc(NNC3=NCCCCC3)n2)cc1	0.1	-1.7	28.2	54.7*	-2.2	6.0
N#Cc1c2c(c(Nc3ccccc3)n3c1nc1ccccc13)CCC2	76.7*	1.5	70.5*	54.8*	-1.0	-1.5
Brc1ccc(-c2csc(NNC3=NCCCCC3)n2)cc1	-4.9	-3.4	14.7	4.2	-0.9	.
COc1ccc(-c2ccc(SCC(=O)NC3CCCCC3)nn2)cc1OC	8.1	-0.8	.	.	-1.5	.
O=C(NC(Cc1ccccc1)C(=O)O)/C(=C\c1ccc(Br)cc1)NC(=O)c1ccc(Br)o1 (stereo not given)	12.2	-0.9	.	.	0.2	.
Cc1cc(C)c2c(n1)sc1c(-c3ccccc3)c(C#N)c(N)nc12	81.9*	-2.1	83.0*	60.1*	-5.0	2.5
CCOCCCNC(=O)c1cc2c(=O)n3cccc(C)c3nc2n1C	5.9	.	20.5	4.7	.	.
O=S(=O)(Nc1ccc(-c2nc3cccnc3s2)cc1)c1ccccc1F	9.3	-0.7	146.1*	80.8*	-1.0	-2.4
CCOc1ccccc1NC(=O)NCCCCc1ccccc1	-0.9	-1.4	.	.	-1.7	.

Screening results: PubChem BioAssay, several laboratories
